Rows were chosen to be rich in hits. Some 2% of all compounds tested hit in one or more screens of this group.
PglD DTNB = C. jejuni PglD acetyltransferase inhibitors, primary screen, biochemical, DTNB colorimetric, single point; hit rate 0.098% among 360,000; UDP-N-acetylbacillosamine N-acetyltransferase PglD (Campylobacter jejuni); purified PglD enzyme, DTNB colorimetric CoA detection; inhibition, % at 12.5 µM; in the data active means inhibition above about 16%, passing the limit was not always enough; inconclusive means no clear call, values can overlap the other calls
Ecoli rRNA inh = reduced GFP signal of wild-type E. coli, primary screen, bacterial rRNA inhibitor project, GFP/RFP fluorescence, OD600, single point; hit rate 1.6% among 350,000; E. coli WT GFP vs humanized-ribosome RFP mutants, 24 h; active compounds read low; DMSO median 0, no signal -100; AID 720706, 2013; GFP signal change (wild-type ribosome), % (concentration not given with the values);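 active means significant combined selectivity score with lowered wild-type GFP, culture density cut under 30%, mutant RFP and density less affected; inactive means any of these conditions unmet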
RAD54 branch = inhibitors of human RAD54 branch migration, primary screen, biochemical, fluorescence, single point | DNA repair and recombination protein RAD54-like (Homo sapiens), Q92698 | RAD54 Holliday junction branch migration, FAM/BHQ fluorescence | inhibition, % at 10.4 µM | hit rate 0.14% among 360,000;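 active means mean normalized replicate activity at least 40 and at least half of replicates scoring 40 or more; inconclusive means only one of the two criteria met; inactive means mean below 40 and under half of replicates reaching 40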;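 further: inhibitors cause a drop in the FAM fluorescence signal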
RAD52 anneal inh = RAD52 DNA annealing inhibitors, primary screen, biochemical, FRET, single point, set 2. recombinant RAD52 DNA annealing, FRET fluorescence. DNA repair protein RAD52 homolog (Homo sapiens), P43351. inhibition, % at 18.7 µM. AID 651710, 2012. hit rate 0.46% among 360,000;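 active means every replicate showing at least 50% inhibition; inconclusive means mean inhibition at least 50% but not in every replicate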
Xi reactivation = activators of inactive X chromosome reactivation, primary screen, imaging, XiGFP fibroblasts, GFP high-content imaging, set 2 | XiGFP mouse fibroblasts, % GFP-positive cells imaging, 3 d; cells co-treated with 5-aza-dC sensitizer; scaled so ellipticine positive control = 100% | activation, % at 7.58 µM | hit rate 0.055% among 360,000 | AID 743238, 2013;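 active means mean normalized replicate activation at least 10% and every replicate at or above 10%; inconclusive means only one of the two criteria met; inactive means mean below 10% and not all replicates reach 10%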
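Material: SV40-immortalized XiGFP fibroblast cells, line 68-5-11 | Buffer or medium: DMEM containing 5-aza-dC | Dosing: One concentration, pinned | Times: 3 d treatment, 15 min room-temperature fixation | Controls: Ellipticine 6 µM positive control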
E-selectin induc = E-selectin induction in HUVECs, primary screen, imaging, HUVEC, immunofluorescence imaging, single point; P16581; normalized: neutral wells 0, TNF-alpha wells 100; activation, % at 7.58 µM; hit rate 0.37% among 260,000; AID 686992, 2013;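 active means mean E-selectin-positive cell signal at least 10% of the positive control, reached in at least 60% of replicates, without over 20% cell loss; inconclusive means no rule given, readout overlaps actives, possibly toxicity-flagged; inactive means the rest, including those meeting only one limit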
Target sequence (P16581 whole entry, looked up): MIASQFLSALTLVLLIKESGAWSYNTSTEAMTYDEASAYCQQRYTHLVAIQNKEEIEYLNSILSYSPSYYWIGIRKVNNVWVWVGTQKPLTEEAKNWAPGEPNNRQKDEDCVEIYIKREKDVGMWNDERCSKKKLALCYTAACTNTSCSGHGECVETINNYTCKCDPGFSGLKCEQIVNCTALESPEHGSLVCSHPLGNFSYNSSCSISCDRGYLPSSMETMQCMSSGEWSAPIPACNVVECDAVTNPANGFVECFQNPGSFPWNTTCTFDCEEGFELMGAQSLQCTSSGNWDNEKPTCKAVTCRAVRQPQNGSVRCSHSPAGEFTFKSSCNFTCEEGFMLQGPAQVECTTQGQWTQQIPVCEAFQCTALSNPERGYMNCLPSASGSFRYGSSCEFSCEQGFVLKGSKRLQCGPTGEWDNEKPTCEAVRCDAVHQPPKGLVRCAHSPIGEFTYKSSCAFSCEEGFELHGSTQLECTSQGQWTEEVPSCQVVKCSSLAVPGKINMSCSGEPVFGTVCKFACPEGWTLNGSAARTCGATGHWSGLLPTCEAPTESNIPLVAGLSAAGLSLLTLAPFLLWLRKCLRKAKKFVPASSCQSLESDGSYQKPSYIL
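System: HUVEC, human umbilical vein endothelial cells; quantity: 3,000 cells/well; buffer or medium: EGM-2 medium, gelatin-coated wells; dosing: single-point compound dose; detection: immunofluorescence imaging; evaluation: % PE-positive cells; benchmarks: TNF-alpha, DMSO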
Of the large screens only hits and unclear results are named; the others gave an inactive call; ! = not active in a repeat.

COc1ccc(C#Cc2ccc([C@@H]3[C@@H](CO)N4CCCCN(C)C[C@H]34)cc2)cc1	none
CSCCC(=O)Nc1nc(-c2ccccn2)cs1	Ecoli rRNA inh -29.2 (no result: PglD DTNB, RAD54 branch, E-selectin induc)
CN(C)c1ccc(P(=O)(OCc2ccccc2)C(O)c2ccccc2)cc1 (stereo unspecified)	Ecoli rRNA inh -20.1 (no result: PglD DTNB, RAD54 branch, E-selectin induc)
COc1cccc(NC(=O)Nc2ccc3c(c2)C(=O)N(C)C[C@@H](OC)[C@H](C)CN[C@H](C)CO3)c1	RAD52 anneal inh 58.6
COc1cccc(NC(=O)C[C@H]2CC[C@H]3[C@H](COc4ccc(NC(=O)C5CC5)cc4C(=O)N3C)O2)c1	none
CCOc1ccccc1N1CCN(C(=O)c2c(C)noc2C)CC1	none (no result: Ecoli rRNA inh, RAD52 anneal inh, Xi reactivation, E-selectin induc)
Cc1ccc(S(=O)(=O)N2CCN(C(=O)COC(=O)c3ncc(Cl)c(Cl)c3Cl)CC2)c(C)c1	Ecoli rRNA inh -23 (no result: PglD DTNB, E-selectin induc)
O=C(NCCN1CCCCC1)Nc1ccc(Br)cc1	Ecoli rRNA inh -32 (no result: E-selectin induc)
c1ccc2c(c1)CCc1ccccc1C2=C1CCNCC1	Ecoli rRNA inh -36.4 (no result: PglD DTNB, RAD54 branch)
O=C(O)/C=C/c1ccc(OCc2cccc(F)c2)cc1	Ecoli rRNA inh -22
COc1cccc(S(=O)(=O)Nc2ccc3c(c2)[C@H]2C[C@H](CC(=O)NCCc4ccccc4)O[C@@H](CO)[C@H]2O3)c1	none
CCc1ccc(OCC(=O)O/N=C(\N)c2ccccn2)cc1	Ecoli rRNA inh -22.4
CN(C)S(=O)(=O)c1cccc(NC(=O)c2n[nH]c(=O)c3ccccc23)c1	Ecoli rRNA inh -26 (no result: PglD DTNB, RAD54 branch)
O=C(c1ccccc1)N1CC(=O)N2[C@H](C1)[C@@H](c1ccc(C3=CCCC3)cc1)[C@@H]2CO	none (no result: PglD DTNB, RAD54 branch)
COc1ccccc1NC(=O)Cn1cc(C(=O)c2ccco2)c2ccccc21	Ecoli rRNA inh -25.5
O=C(c1ccc(F)cc1)N1CCCC(c2nc(-c3ccncc3)no2)C1 (stereo unspecified)	none
CN(C)CC(=O)N[C@H]1CC[C@H](CCn2cc(CN(C)C)nn2)O[C@H]1CO	RAD52 anneal inh 73.3
O=C1O[C@@H](c2ccccc2)[C@@H](c2ccccc2)N2[C@@H](c3ccc(O)cc3)[C@]3(C(=O)Nc4ccccc43)[C@@H](C(=O)N3CCCCCCC3)[C@H]12	RAD52 anneal inh 57.5 (no result: Ecoli rRNA inh, Xi reactivation, E-selectin induc)
Cn1cnc(S(=O)(=O)N2C[C@@H](O)COC[C@@H]3O[C@H](CC(=O)NC4Cc5ccccc5C4)CC[C@H]32)c1	none
N=C1/C(=C\c2coc3ccccc3c2=O)C(=O)N=C2SC(c3ccncc3)=NN12	Ecoli rRNA inh -15.2
CC(=O)N(C)C[C@H]1Oc2cc(C#CC3CCCC3)ccc2S(=O)(=O)N([C@@H](C)CO)C[C@H]1C	none
C[C@H]1CN([C@@H](C)CO)C(=O)c2cc(Br)cnc2O[C@@H]1CN(C)Cc1ccc2c(c1)OCO2	none
C[C@@H]1CN([C@@H](C)CO)C(=O)Cc2cc(NC(=O)Nc3ccccc3)ccc2O[C@H]1CN(C)C(=O)Nc1ccccc1	none
C/C=C/c1ccc([C@H]2[C@@H](CO)N(CC3CC3)[C@@H]2CNC(=O)c2ccccc2)cc1	none
COc1ccc(-c2ccc(SCC(=O)c3cccs3)nn2)cc1OC	Ecoli rRNA inh -34 (no result: PglD DTNB, RAD54 branch)
C[C@H]1CN([C@@H](C)CO)C(=O)Cc2cc(NC(=O)Cc3ccccc3)ccc2O[C@@H]1CN(C)Cc1ccc(C(F)(F)F)cc1	none
